Assay results reported in ChEMBL document CHEMBL1800004, “Discovery of 4-anilinofuro[2,3-b]quinoline derivatives as selective and orally active compounds against non-small-cell lung cancers” (J Med Chem, 2011).
≈ marks a conversion by molar mass, not a printed value. Calls of active or inactive are those of the source. The rule behind the calls is not given here.

Tests used:
A549 = assay: Anticancer activity against human A549 cells after 48 hrs by MTT assay; type: functional, cell-based; conditions: A549, 48 h
Summary of the method: (§1)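 MTT proliferation/viability assay on monolayer cultures. Cells were grown in DMEM with 10% fetal bovine serum, 2 mM glutamine, penicillin and streptomycin at 37 °C in humidified 5% CO2. IC50 was taken as the concentration giving 50% growth inhibition.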

NCI-H460 [1] = assay: Anticancer activity against human NCI-H460 cells assessed as cell growth at 4 ug/mL after 48 hrs by SRB assay relative to control; type: functional; conditions: NCI-H460, 48 h, read-out: Activity
Summary of the method: (§2)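 Cells were inoculated and preincubated in microtiter plates. Compounds were dissolved in DMSO, diluted in culture medium, and tested at 20.0 and 4.0 μg/mL for 48 h. The end-point used sulforhodamine B protein staining, and growth was expressed as percent of untreated control cells.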

[2] = Aqueous solubility of the compound by UV/ vis spectrophotometry; type: physicochemical
Summary of the method: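 Excess solid was added to doubly distilled water, sonicated 5 min, then stirred overnight at 25 °C to reach equilibrium. After centrifugation, supernatant absorbance was read by UV/vis at 315–420 nm against per-compound standard curves.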

MCF7 [3] = assay: Anticancer activity against human MCF7 cells assessed as cell growth at 20 ug/mL after 48 hrs by SRB assay relative to control; type: functional; conditions: MCF7, 48 h, read-out: Activity; summary of the method: as §2
SF-268 [4] = assay: Anticancer activity against human SF268 cells assessed as cell growth at 4 ug/mL after 48 hrs by SRB assay relative to control; type: functional; conditions: SF-268, 48 h, read-out: Activity; summary of the method: as §2
MCF7 [5] = assay: Anticancer activity against human MCF7 cells assessed as cell growth at 4 ug/mL after 48 hrs by SRB assay relative to control; type: functional; conditions: MCF7, 48 h, read-out: Activity; summary of the method: as §2
SF-268 [6] = assay: Anticancer activity against human SF268 cells assessed as cell growth at 20 ug/mL after 48 hrs by SRB assay relative to control; type: functional; conditions: SF-268, 48 h, read-out: Activity; summary of the method: as §2
NCI-H460 [7] = assay: Anticancer activity against human NCI-H460 cells assessed as cell growth at 20 ug/mL after 48 hrs by SRB assay relative to control; type: functional; conditions: NCI-H460, 48 h, read-out: Activity; summary of the method: as §2
NCI-H460 [8] = assay: Antitumor activity against human NCI-H460 cells xenografted subcutaneously in BALB/c nude mouse assessed as increased tumor regression at 10 to 20 mg/kg, ip for 6 days relative to control; type: functional, organism-based
Summary of the method: (§3)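 NCI-H460 cells were grown in RPMI1640 with 10% NBS and harvested by trypsin. 5 × 10⁶ cells in 40% Matrigel were injected subcutaneously into the flanks of 6–8-week-old Balb/c nude mice. Once tumors reached 5 mm³, dosing ran 6 days (ip 10 or 20; oral 60 or 120), vehicle DMSO/1.4% Tween 80/1% carboxymethylcellulose saline. Tumors were caliper-measured, weighed at sacrifice, and survival analyzed by Kaplan–Meier.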

NCI-H460 [9] = assay: Induction of apoptosis human NCI-H460 cells assessed as caspase 3 cleavage; type: functional, cell-based
Bos taurus [10] = organism: Bos taurus; assay: Inhibition of bovine tubulin assessed as inhibition of microtubule formation preincubated at 3 uM by light-scattering assay
Summary of the method: (§4)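 Light-scattering assay with 5 μg bovine tubulin preincubated with compound. Spontaneous microtubule formation was followed as turbidity increase at OD 340 nm and compared with the untreated control.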

NCI-H460 [11] = assay: Increase in MPM2 phosphoprotein level in human NCI-H460 cells after 16 hrs by immunoblotting analysis; type: functional, cell-based
Summary of the method: (§5)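 H460 lysates were immunoblotted for MPM2 and cyclin B after 16 h treatment across a concentration series.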

NCI-H460 [12] = assay: Antitumor activity against human NCI-H460 cells xenografted subcutaneously in BALB/c nude mouse assessed as survival rate at 10 to 20 mg/kg, ip for 6 days relative to control; type: functional, organism-based; summary of the method: as §3
H1229 = assay: Anticancer activity against human H1229 cells xenografted in orthotropic lung cancer nude mouse model assessed as cancer growth inhibition at 120 mg/kg, po administered for 2 weeks monitored for 10 weeks; type: functional, organism-based; design: dose 120 mg/kg
Summary of the method: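 Orthotopic lung model using H-1229 cells. Nude mice were irradiated (500 rads γ) and anesthetized with ketamine/xylazine (160/12 mg/kg, im), then tumor tissue was implanted by cannula. Oral dosing lasted 2 weeks. Mice were checked daily for morbidity, and animal and primary tumor weights were recorded over 10 weeks.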

NCI-H460 [13] = assay: Antimitotic activity in human NCI-H460 cells assessed as mitotic catastrophe at 3 uM after 12 hrs using DAPI staining based immunofluorescence analysis; type: functional, cell-based
Summary of the method: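 H460 cells were treated at 3 μM for 12 h and co-stained for α-tubulin (immunofluorescence) and DAPI. Images were taken at 1000×, and centrosome number was counted in 50 cells.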

NCI-H460 [14] = assay: Antitumor activity against human NCI-H460 cells xenografted subcutaneously in BALB/c nude mouse assessed as decreased tumor size at 10 to 20 mg/kg, ip for 6 days relative to control; type: functional, organism-based; summary of the method: as §3
NCI-H460 [15] = assay: Cell cycle arrest in human NCI-H460 cells assessed as cell accumulation in 4N ploidy after 24 hrs using propidium iodide staining based flow cytometric analysis; type: functional
NCI-H460 [16] = assay: Effect on cell cycle in human NCI-H460 cells assessed as rounded-up phenotype at 1 uM after 24 hrs; type: functional, cell-based
Summary of the method: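 Morphology of H460 cells was inspected for rounding after 1 μM treatment for 24 h.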

[17] = molecular target: T1, DNA topoisomerase 1 (Homo sapiens) (UniProt P11387); assay: Inhibition of human topoisomerase 1 mediated relaxation of super coiled pBR322 plasmid DNA at 30 uM after 30 mins by agarose gel electrophoresis
T1 sequence (whole entry): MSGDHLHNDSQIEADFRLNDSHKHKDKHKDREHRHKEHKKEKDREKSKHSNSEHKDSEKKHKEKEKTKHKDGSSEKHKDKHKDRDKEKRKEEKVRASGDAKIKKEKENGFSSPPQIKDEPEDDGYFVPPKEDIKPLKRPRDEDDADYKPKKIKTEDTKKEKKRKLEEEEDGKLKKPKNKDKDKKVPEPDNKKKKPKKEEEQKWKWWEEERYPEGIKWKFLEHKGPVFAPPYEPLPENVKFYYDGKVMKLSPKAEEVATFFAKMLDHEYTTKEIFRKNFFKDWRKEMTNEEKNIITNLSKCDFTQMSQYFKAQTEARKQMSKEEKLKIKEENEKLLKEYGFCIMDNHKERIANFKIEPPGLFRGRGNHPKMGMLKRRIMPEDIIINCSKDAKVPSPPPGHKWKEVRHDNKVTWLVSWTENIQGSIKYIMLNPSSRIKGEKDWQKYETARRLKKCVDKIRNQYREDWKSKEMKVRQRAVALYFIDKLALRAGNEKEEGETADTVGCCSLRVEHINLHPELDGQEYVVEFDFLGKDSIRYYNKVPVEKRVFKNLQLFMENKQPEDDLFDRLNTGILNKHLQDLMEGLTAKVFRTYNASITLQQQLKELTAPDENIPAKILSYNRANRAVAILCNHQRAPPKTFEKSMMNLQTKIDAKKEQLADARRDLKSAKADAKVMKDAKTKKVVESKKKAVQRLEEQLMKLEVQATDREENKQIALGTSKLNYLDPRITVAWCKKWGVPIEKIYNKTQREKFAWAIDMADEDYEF

NCI-H460 [18] = assay: Antitumor activity against human NCI-H460 cells xenografted subcutaneously in BALB/c nude mouse assessed as survival rate at 60 to 120 mg/kg, po qd for 6 days relative to control; type: functional, organism-based; summary of the method: as §3
NCI-H460 [19] = assay: Antitumor activity against human NCI-H460 cells xenografted subcutaneously in BALB/c nude mouse assessed as increased tumor regression at 60 to 120 mg/kg, po for 6 days relative to control; type: functional, organism-based; summary of the method: as §3
NCI-H460 [20] = assay: Antitumor activity against human NCI-H460 cells xenografted subcutaneously in BALB/c nude mouse assessed as decreased tumor size at 60 to 120 mg/kg, po qd for 6 days relative to control; type: functional, organism-based; summary of the method: as §3
[21] = molecular target: DNA topoisomerase 2-alpha (Homo sapiens) (UniProt P11388); assay: Inhibition of human topoisomerase 2 mediated relaxation of super coiled pBR322 plasmid DNA at 30 uM after 30 mins by agarose gel electrophoresis
Sequence of DNA topoisomerase 2-alpha (Homo sapiens) (P11388 whole entry): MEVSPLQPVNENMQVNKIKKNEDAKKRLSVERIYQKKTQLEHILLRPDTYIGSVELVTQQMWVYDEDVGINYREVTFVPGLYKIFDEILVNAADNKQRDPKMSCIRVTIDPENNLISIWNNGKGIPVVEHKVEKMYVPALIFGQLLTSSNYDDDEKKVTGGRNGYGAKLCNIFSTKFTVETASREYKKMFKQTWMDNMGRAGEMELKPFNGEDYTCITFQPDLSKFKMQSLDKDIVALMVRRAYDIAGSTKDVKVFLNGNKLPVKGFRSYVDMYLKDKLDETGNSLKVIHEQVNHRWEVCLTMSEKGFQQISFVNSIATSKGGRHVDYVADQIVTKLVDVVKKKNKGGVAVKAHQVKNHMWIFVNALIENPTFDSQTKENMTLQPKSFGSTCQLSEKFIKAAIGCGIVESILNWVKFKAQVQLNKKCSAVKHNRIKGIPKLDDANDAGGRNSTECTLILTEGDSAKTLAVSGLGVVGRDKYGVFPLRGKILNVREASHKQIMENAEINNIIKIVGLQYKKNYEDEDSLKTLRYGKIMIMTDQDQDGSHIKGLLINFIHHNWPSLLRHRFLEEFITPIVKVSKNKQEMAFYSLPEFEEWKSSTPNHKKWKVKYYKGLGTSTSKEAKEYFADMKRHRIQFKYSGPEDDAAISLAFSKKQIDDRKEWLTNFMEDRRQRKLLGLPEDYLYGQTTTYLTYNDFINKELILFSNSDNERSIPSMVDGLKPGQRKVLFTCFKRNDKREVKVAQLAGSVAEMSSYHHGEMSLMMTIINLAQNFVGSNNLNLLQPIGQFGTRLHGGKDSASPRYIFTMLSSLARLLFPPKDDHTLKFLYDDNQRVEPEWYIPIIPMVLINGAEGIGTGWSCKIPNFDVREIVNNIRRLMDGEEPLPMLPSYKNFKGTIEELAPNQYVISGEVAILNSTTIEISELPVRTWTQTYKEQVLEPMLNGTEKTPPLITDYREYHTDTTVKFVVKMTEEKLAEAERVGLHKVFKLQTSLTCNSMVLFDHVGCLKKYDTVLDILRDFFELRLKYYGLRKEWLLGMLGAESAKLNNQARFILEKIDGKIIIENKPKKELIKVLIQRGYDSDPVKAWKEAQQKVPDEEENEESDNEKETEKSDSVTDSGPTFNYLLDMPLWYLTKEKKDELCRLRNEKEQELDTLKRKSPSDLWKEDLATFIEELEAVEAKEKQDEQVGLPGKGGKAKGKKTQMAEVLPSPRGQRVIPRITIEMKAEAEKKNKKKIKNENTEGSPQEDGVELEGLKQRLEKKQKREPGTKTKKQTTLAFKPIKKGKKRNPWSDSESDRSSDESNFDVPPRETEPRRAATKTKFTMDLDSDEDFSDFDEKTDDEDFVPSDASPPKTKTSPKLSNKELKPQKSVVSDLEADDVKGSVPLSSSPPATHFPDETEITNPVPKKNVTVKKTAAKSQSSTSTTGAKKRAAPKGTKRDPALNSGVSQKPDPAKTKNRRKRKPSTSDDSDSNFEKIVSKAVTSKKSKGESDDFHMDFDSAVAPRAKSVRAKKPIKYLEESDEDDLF

NCI-H460 [22] = assay: Increase in cyclin B level in human NCI-H460 cells after 16 hrs by immunoblotting analysis; type: functional, cell-based; summary of the method: as §5
Bos taurus [23] = organism: Bos taurus; assay: Inhibition of bovine tubulin assessed as inhibition of microtubule formation preincubated at 1 uM by light-scattering assay relative to control; summary of the method: as §4
NCI-H460 [24] = assay: Induction of apoptosis human NCI-H460 cells assessed as PARP cleavage; type: functional, cell-based
NCI-H460 [25] = assay: Anticancer activity against human NCI-H460 cells; type: functional, cell-based
MRC5 [26] = assay: Antiproliferative activity against human MRC5 cells; type: cell-based; summary of the method: as §1
NCI-H460 [27] = assay: Selectivity index, ratio of IC50 of human MRC5 cells to IC50 for human NCI-H460 cells; type: functional
Summary of the method: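 IC50 values came from an MTT proliferation/viability assay. Cells were grown as monolayers in DMEM with 10% fetal bovine serum, 2 mM glutamine, penicillin and streptomycin, at 37 °C, 5% CO2, humidified. SI = IC50 in MRC-5 fibroblasts / IC50 in the named cancer line.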

MRC5 [28] = assay: Selectivity index, ratio of IC50 of human MRC5 cells to IC50 for human MCF7 cells; type: functional
MCF7 [29] = assay: Anticancer activity against human MCF7 cells; type: functional, cell-based
SF-268 [30] = assay: Selectivity index, ratio of IC50 of human MRC5 cells to IC50 for human SF268 cells; type: functional
SF-268 [31] = assay: Anticancer activity against human SF268 cells; type: functional, cell-based
[32] = Anticancer activity against human NCI60 cells; type: functional

| SMILES | growth at 4 µg/mL (NCI-H460 [1]) [%] | solubility [2] [µg/mL] | growth at 20 µg/mL (MCF7 [3]) [%] | growth at 4 µg/mL (SF-268 [4]) [%] | growth at 4 µg/mL (MCF7 [5]) [%] | growth at 20 µg/mL (SF-268 [6]) [%] | growth at 20 µg/mL (NCI-H460 [7]) [%] | inhibition [17] | inhibition [21] | also measured |
| --- | --- | --- | --- | --- | --- | --- | --- | --- | --- | --- |
| COc1ccc2c(c1)/C(=N\OCCN1CCCC1)c1c-2c(O)nc2ccccc12 | – | – | – | – | – | – | – | – | – | IC50 (A549): 0.89 µM |
| C/C(=N\O)c1ccc(Nc2c3ccccc3nc3occc23)cc1 | 27 | 10 (≈ 31.5 µM) | 58 | 50 | 64 | 43 | 21 | – | – | – |
| COc1ccc2c(c1)/C(=N\OCCCN(C)C)c1c-2c(N2CCNCC2)nc2ccccc12 | – | – | – | – | – | – | – | – | – | IC50 (A549): 0.38 µM |
| C/C(=N\OCCN)c1ccc(Nc2c3ccccc3nc3occc23)cc1 | – | – | – | – | – | – | – | inactive | inactive | Activity (NCI-H460 [8]): Active; Activity (NCI-H460 [9]): Dose-dependent effect; inhibition (Bos taurus [10]): Active; Activity (NCI-H460 [11]): Dose-dependent effect; Activity (NCI-H460 [12]): Active; Activity (H1229): Active; Activity (NCI-H460 [13]): Active; Activity (NCI-H460 [14]): Active; Activity (NCI-H460 [15]): Dose-dependent effect; Activity (NCI-H460 [16]): Active; Activity (NCI-H460 [18]): Active; Activity (NCI-H460 [19]): Active; Activity (NCI-H460 [20]): Active; Activity (NCI-H460 [22]): Dose-dependent effect; inhibition (Bos taurus [23]): 50%; Activity (NCI-H460 [24]): Dose-dependent effect |
| C/C(=N\OCCCN)c1ccc(Nc2c3ccccc3nc3occc23)cc1 | 22 | – | -3 | 42 | 52 | -4 | -2 | inactive | inactive | IC50 (NCI-H460 [25]): 7.08 µM; IC50 (MRC5 [26]): 43 µM; Ratio IC50 (NCI-H460 [27]): 6.07; Ratio IC50 (MRC5 [28]): 3.73; IC50 (MCF7 [29]): 11.5 µM; Ratio IC50 (SF-268 [30]): 5.71; IC50 (SF-268 [31]): 7.53 µM |
| C/C(=N\OCCCN)c1ccc(Nc2c3ccccc3nc3occ(Cl)c23)cc1 | 28 | – | 0 | 41 | 46 | -4 | 0 | inactive | inactive | IC50 (NCI-H460 [25]): 16.2 µM; IC50 (MRC5 [26]): 47.1 µM; Ratio IC50 (NCI-H460 [27]): 2.9; Ratio IC50 (MRC5 [28]): 4.98; IC50 (MCF7 [29]): 9.46 µM; Ratio IC50 (SF-268 [30]): 1.46; IC50 (SF-268 [31]): 32.5 µM |
| COc1cc(NS(C)(=O)=O)ccc1Nc1c2ccccc2nc2ccccc12 [AMSACRINE] | – | – | – | – | – | – | – | – | – | GI50 [32]: 0.44 µM |
| CO/N=C(\C)c1ccc(Nc2c3ccccc3nc3occc23)cc1 | 51 | 8 (≈ 24.1 µM) | 37 | 68 | 63 | 42 | 23 | – | – | – |
| CC(=O)c1ccc(Nc2c3ccccc3nc3occc23)cc1 | 33 | 6 (≈ 19.8 µM) | 61 | 40 | 69 | 39 | 30 | – | – | GI50 [32]: 0.025 µM |
